Results reported in ChEMBL document CHEMBL4330165, “Absolute Configuration of Bioactive Azaphilones from the Marine-Derived Fungus Pleosporales sp. CF09-1” (2019).
Converted amounts (≈) assume the structure as drawn.

Legend:
Type in all cases: functional
Botryosphaeria dothidea = experiment: Antifungal activity against Botryosphaeria dothidea CICC 2678 after 48 hrs by broth dilution assay; details: CICC 2678, 48 h
Summary of the method: (§1)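 Conventional broth dilution. Fungi were grown on PDA at 28 °C for 72 h. Seed culture was diluted in PYG (peptone 1.0%, glucose 2.0%, yeast extract 1.0%) in 96-well plates. DMSO stocks (10 mg/mL) were serially diluted to in-test 0.78–100 μg/mL. Plates were incubated 48 h at 28 °C, humidified. Ketoconazole was the positive control and DMSO the negative control. MIC was the endpoint.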

Alternaria brassicicola = experiment: Antifungal activity against Alternaria brassicicola CICC 2646 after 48 hrs by broth dilution assay; details: CICC 2646, 48 h; summary of the method: as §1
Fusarium oxysporum = experiment: Antifungal activity against […] oxysporum CICC 41029 after 48 hrs by broth dilution assay; details: CICC 41029, 48 h; summary of the method: as §1
Vibrio alginolyticus = experiment: Antibacterial activity against Vibrio alginolyticus CICC 21664 after 48 hrs by broth dilution method; details: CICC 21664, 48 h
Summary of the method: (§2)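 Microbroth dilution in LB medium (peptone 10 g/L, yeast extract 5 g/L, NaCl 10 g/L). Ciprofloxacin served as positive control. MIC was read as the endpoint.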

Vibrio anguillarum = experiment: Antibacterial activity against Vibrio anguillarum CICC 10475 after 48 hrs by broth dilution method; summary of the method: as §2
Vibrio parahaemolyticus = experiment: Antibacterial activity against Vibrio parahaemolyticus CICC 10552 after 48 hrs by broth dilution method; summary of the method: as §2

Row | SMILES | MIC (Botryosphaeria dothidea) [µg/mL] | MIC (Alternaria brassicicola) [µg/mL] | MIC (Fusarium oxysporum) [µg/mL] | MIC (Vibrio alginolyticus) [µg/mL] | MIC (Vibrio anguillarum) [µg/mL] | MIC (Vibrio anguillarum; Vibrio anguillarum, CICC 10475, 48 h, read-out: MIC) [µg/mL] | MIC (Vibrio parahaemolyticus) [µg/mL] | MIC (Vibrio parahaemolyticus; Vibrio parahaemolyticus, CICC 10552, 48 h, read-out: MIC) [µg/mL]
1 | C/C=C(\C)[C@H](OC(C)=O)[C@H](C)C(=O)O[C@@]1(C)C(=O)C=C2C=C(c3c(C)cccc3O)OC=C2C1=O | 3.1 (≈ 6.45 µM) | 6.3 (≈ 13.1 µM) | 25 (≈ 52 µM) |  |  |  |  | 
2 | C/C=C(\C)[C@H](OC(C)=O)[C@H](C)C(=O)O[C@@]1(C)C(=O)C2=COC(C3=C(C)CCCC3=O)=CC2=C(Cl)C1=O | 13 (≈ 25.1 µM) | 1.6 (≈ 3.09 µM) | 1.6 (≈ 3.09 µM) |  |  |  |  | 
3 | O=C(O)c1cn(C2CC2)c2cc(N3CCNCC3)c(F)cc2c1=O [CIPROFLOXACIN] |  |  |  | 13 (≈ 39.2 µM) |  | 6.3 (≈ 19 µM) |  | 3.1 (≈ 9.36 µM)
4 | CC(=O)N1CCN(c2ccc(OCC3COC(Cn4ccnc4)(c4ccc(Cl)cc4Cl)O3)cc2)CC1 (configuration not stated) [KETOCONAZOLE] | 3.1 (≈ 5.83 µM) | 3.1 (≈ 5.83 µM) | 6.3 (≈ 11.9 µM) |  |  |  |  | 

Now from value to compound, other results behind:

Row | MIC (Botryosphaeria dothidea) [µg/mL] | MIC (Alternaria brassicicola) [µg/mL] | MIC (Fusarium oxysporum) [µg/mL] | MIC (Vibrio alginolyticus) [µg/mL] | MIC (Vibrio anguillarum) [µg/mL] | MIC (Vibrio anguillarum; Vibrio anguillarum, CICC 10475, 48 h, read-out: MIC) [µg/mL] | SMILES | MIC (Vibrio parahaemolyticus) [µg/mL] | MIC (Vibrio parahaemolyticus; Vibrio parahaemolyticus, CICC 10552, 48 h, read-out: MIC) [µg/mL]
5 | 13 (≈ 26.9 µM) | 13 (≈ 26.9 µM) | 6.3 (≈ 13.1 µM) |  |  |  | C/C=C(\C)[C@H](OC(C)=O)[C@H](C)C(=O)O[C@@]1(C)C(=O)C=C2C=C(C3=C(C)CCCC3=O)OC=C2C1=O |  | 
6 | > 50 | > 50 | > 50 | 25 (≈ 57.5 µM) |  |  | CO[C@@H]1CO[C@@]2(CC3=CC(=O)[C@@](C)(O)[C@@H](OC(=O)c4c(C)cc(O)cc4O)[C@@H]3CO2)C1 |  | 
7 | > 50 | > 50 | > 50 | 25 (≈ 57.5 µM) |  |  | CO[C@H]1CO[C@@]2(CC3=CC(=O)[C@@](C)(O)[C@@H](OC(=O)c4c(C)cc(O)cc4O)[C@@H]3CO2)C1 |  | 
8 |  |  |  |  | 13 (≈ 29.9 µM) |  | COC(CO)CC1=CC2=CC(=O)[C@@](C)(O)[C@@H](OC(=O)c3c(C)cc(O)cc3O)[C@@H]2CO1 (stereo in doubt; 6) | 6.3 (≈ 14.5 µM) | 
9 |  |  |  |  | 6.3 (≈ 14.5 µM) |  | COC(CO)CC1=CC2=CC(=O)[C@@](C)(O)[C@@H](OC(=O)c3c(C)cc(O)cc3O)[C@@H]2CO1 (stereo in doubt; 7) | 25 (≈ 57.5 µM) | 
